# Assay results taken from PubChem BioAssay.
# Calls of active or inactive are those of the source.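 How the source made its calls, unless noted: active means GFP response above 150% of the DMSO level; inconclusive means fewer than 70 events counted for a yeast strain; inactive means the rest.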
# Key:
# [1] = RPL19A-GFP modulators, yeast TOR pathway, confirmation, cell-based, S. cerevisiae, flow cytometry, cherry picks, mother/daughter gates (AID 2270;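 active means GFP response below 50% of the DMSO control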); details: S. cerevisiae RPL19A-GFP strain, 3 h, at 10 µM, stronger effect = lower value, 100 = same GFP as DMSO wells
# [2] = LAP4-GFP expression modulators in yeast, confirmation, cell-based, cherry picks, flow cytometry, mother/daughter gates (AID 2271;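 active means GFP response above 150% of the DMSO control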;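 further: ratio of sample to DMSO plate mean so 100% equals DMSO level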); details: S. cerevisiae LAP4-GFP strain, 3 h, at 10 µM, stronger effect = higher value, 100 means same as DMSO control
# Procedure, shortened: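 Material: Alexa Fluor 633-labelled Saccharomyces cerevisiae GFP-fusion strain, single-plex | Amount: Yeast cells seeded at OD600 of 0.2 | Buffer or medium: SC growth medium | Schedule: 3 h exposure, 30 °C | Measured by: HT flow cytometry, GFP fluorescence channel | Evaluation: % GFP response vs DMSO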
# [3] = modulators of MEP2-GFP levels in yeast, confirmation, S. cerevisiae, flow cytometry GFP, cherry picks (AID 2272;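 active means GFP response above 150% of the DMSO control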;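 further: ratio of well signal to plate DMSO mean so 100% equals DMSO level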); details: S. cerevisiae MEP2-GFP strain, 3 h, at 10 µM, stronger effect = higher value
# [4] = AGP1-GFP expression modulators, hit retest, confirmation, cell-based, flow cytometry, S. cerevisiae, cherry picks (AID 2273);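 further: median GFP channel fluorescence over the whole cell population gate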; details: S. cerevisiae AGP1-GFP strain, 3 h, at 10 µM
# [5] = modulators of CIT2-GFP expression in yeast, confirmation, S. cerevisiae, GFP fusion, cherry picks, mother/daughter gates (AID 2274); details: S. cerevisiae CIT2-GFP strain, flow cytometry, 3 h, at 10 µM, stronger effect = higher value
# [6] = measured here: daughter cell gate
# [7] = measured here: mother cell gate
# [8] = measured here: daughter cell gate response
# [9] = measured here: mother cell gate response
Structure (SMILES),GFP response vs DMSO [1],"GFP response vs DMSO [1, 6]","GFP response vs DMSO [1, 7]",GFP response relative to DMSO [2],"GFP response relative to DMSO [2, 8]","GFP response relative to DMSO [2, 9]",GFP response vs DMSO [3],"GFP response, % of DMSO [4]","GFP response, % of DMSO [5]","GFP response, % of DMSO [5, 6]","GFP response, % of DMSO [5, 7]"
Oc1c(Br)cc(Br)cc1C=Nc1ccc2[nH]ncc2c1,99.5% (inactive),89.2%,97.2%,185% (active),124%,176%,112% (inactive),102% (inactive),96.4% (inactive),102%,87.5%
COc1ccc(-n2c(N)c(C(=O)Nc3c(C)n(C)n(-c4ccccc4)c3=O)c3nc4ccccc4nc32)cc1,97.4% (inactive),94.4%,98.1%,99.5% (inactive),99.1%,99.4%,103% (inactive),102% (inactive),94.4% (inactive),93.8%,94.4%
Cc1cccc(N=c2c([N+](=O)[O-])nn(-c3ccc(Cl)cc3)n2O)c1,97% (inactive),95.1%,97.7%,111% (inactive),104%,114%,102% (inactive),90.4% (inactive),107% (inactive),103%,108%
O=c1cnnc(SCc2ccc([N+](=O)[O-])cc2)[nH]1,97.4% (inactive),99.1%,96.2%,102% (inactive),101%,100%,105% (inactive),96% (inactive),98.3% (inactive),99.1%,98.5%
Cc1ccc(S(=O)(=O)Cc2cc(F)c([N+](=O)[O-])cc2[N+](=O)[O-])cc1,74.2% (inactive),88.4%,62.6%,251% (active),146%,223%,127% (inactive),105% (inactive),89.7% (inactive),84.1%,72.8%
COc1ccc(-c2ccc(S(=O)(=O)N3CCOCC3)cc2)cc1,95.4% (inactive),93.9%,95.7%,107% (inactive),106%,107%,99% (inactive),100% (inactive),100% (inactive),97.4%,102%
COc1ccccc1-c1nnc(NC(=O)c2ccc3c(c2)OCO3)s1,106% (inactive),104%,108%,85.4% (inactive),84.8%,89%,97.8% (inactive),98.5% (inactive),100% (inactive),101%,99.8%
Cc1c(C(=O)NCCSCc2cccc(C(F)(F)F)c2)cnn1-c1ccc(F)cc1,102% (inactive),103%,103%,98.8% (inactive),96.5%,98.5%,104% (inactive),99.1% (inactive),108% (inactive),102%,108%
Cc1ccc(NC(=O)c2ccccc2O)cc1,103% (inactive),102%,102%,100% (inactive),95%,99.5%,110% (inactive),101% (inactive),104% (inactive),106%,99.1%
O=C1CC(SCc2nc3ccccc3[nH]2)C(=O)N1c1ccc(F)cc1 (stereo unspecified),102% (inactive),101%,100%,110% (inactive),108%,109%,110% (inactive),106% (inactive),108% (inactive),108%,107%
O=C1CC(c2ccccc2)CN1S(=O)(=O)c1ccccc1 (stereo unspecified),98.4% (inactive),96.4%,98.9%,97.9% (inactive),99.2%,97.2%,105% (inactive),101% (inactive),103% (inactive),103%,103%
Cc1nc2ccc(Br)cn2c1C(=O)N/N=C\c1ccccc1Cl,95.4% (inactive),95.6%,96.6%,94.1% (inactive),94.4%,96.1%,96.2% (inactive),98% (inactive),99.7% (inactive),99.1%,99.7%
Cc1ccc(C(=O)NNC(=S)NC(=O)COc2ccccc2)cc1,122% (inactive),92.1%,110%,223% (active),186%,203%,153% (inactive),134% (inactive),138% (inactive),139%,110%
COc1cc(NC(=O)c2ccc(Br)cc2)ccc1NC(=O)c1cc2ccccc2o1,99.9% (inactive),99%,100%,96.2% (inactive),98.7%,98.3%,100% (inactive),95.7% (inactive),96.5% (inactive),96.5%,97.7%
COc1ccc(-c2nc(NC(=O)c3cc(C(C)(C)C)nn3C)sc2C)cc1,98.7% (inactive),100%,99%,98.9% (inactive),101%,99.5%,103% (inactive),100% (inactive),104% (inactive),103%,104%
Cc1ccc(S(=O)(=O)N(CC(=O)NCc2ccncc2)Cc2ccccc2F)cc1,97.6% (inactive),97.1%,98.5%,99.2% (inactive),99.2%,97.2%,105% (inactive),102% (inactive),103% (inactive),101%,102%
C=CCNC(=O)/C(=C\c1ccc(OC)cc1)NC(=O)c1ccc([N+](=O)[O-])cc1,97.4% (inactive),97.6%,98.7%,97.3% (inactive),99.7%,96.2%,96.6% (inactive),100% (inactive),108% (inactive),108%,110%
O=[N+]([O-])c1ccc(Sc2ccccc2)nc1,97.8% (inactive),97.3%,98%,104% (inactive),104%,105%,108% (inactive),105% (inactive),101% (inactive),101%,103%
COc1cccc(C2CC(c3c(-c4ccccc4)c4cc(Cl)ccc4[nH]c3=O)=NN2S(C)(=O)=O)c1OC (stereo unspecified),94.3% (inactive),96.5%,95%,100% (inactive),101%,99.5%,99.5% (inactive),102% (inactive),101% (inactive),102%,98%
CCN(CC)Cc1csc2ccc(Br)cc12,98.4% (inactive),97.8%,98.2%,96.2% (inactive),97.2%,99.3%,102% (inactive),100% (inactive),97.8% (inactive),96.5%,98.7%
Cc1nn(Cc2ccc(Cl)cc2)c(=O)n1N(C)c1ncc(C(F)(F)F)cc1Cl,96% (inactive),98.1%,97.2%,96.7% (inactive),97.6%,95.1%,96.2% (inactive),95.4% (inactive),99.7% (inactive),101%,98.5%
COc1ccc(OC)c(S(=O)(=O)N2Cc3ccccc3CC2C(=O)O)c1 (stereo unspecified),100% (inactive),101%,99.4%,104% (inactive),101%,106%,106% (inactive),102% (inactive),101% (inactive),103%,103%
Cc1[nH]c2ccccc2c1C(c1ccccn1)N1CCC(C(N)=O)CC1 (stereo unspecified),97.4% (inactive),99.1%,96.6%,96.7% (inactive),99.2%,97.2%,98.3% (inactive),94.7% (inactive),101% (inactive),103%,101%
O=C(c1ccccc1[N+](=O)[O-])n1cnc2ccccc21,100% (inactive),101%,100%,96.1% (inactive),98.2%,96.2%,94.4% (inactive),87.1% (inactive),117% (inactive),110%,119%
COc1ccc(N2C(=O)CC(Sc3ncn[nH]3)C2=O)c(OC)c1 (stereo unspecified),107% (inactive),112%,102%,172% (active),161%,167%,110% (inactive),102% (inactive),109% (inactive),115%,101%
O=C(COC(=O)c1n[nH]c2ccccc12)c1ccc(F)c(F)c1,97.1% (inactive),98.7%,96.3%,104% (inactive),97.5%,106%,103% (inactive),97% (inactive),98.6% (inactive),101%,98.2%
